# Measured values published in ChEMBL document CHEMBL2074473, “Inhibitory effect of a bitter melon extract on the P-glycoprotein activity in intestinal Caco-2 cells” (Br J Pharmacol, 2004).
# Target: T1, ATP-dependent translocase ABCB1 (Homo sapiens, UniProt P08183)
# Assay: TP_TRANSPORTER: Rhodamine 123 accumulation in Caco-2 cells
# Format: functional, cell-based
# Method in brief: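 Caco-2 monolayers (passages 40–66) grown 14 days on collagen-coated 24-well plates. Cells were equilibrated in HBSS with 4 mM bicarbonate and 10 mM HEPES, pH 7.4, then exposed to 15 μM rhodamine-123 ± sample (2 mg ml−1 extracts) for 2 h at 37°C. After ice-cold PBS/0.05% azide washes, fluorescence was read at ex 485/em 544 nm. Expressed as % of control, mean±s.d., n=4.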
# T1 sequence (P08183 whole entry): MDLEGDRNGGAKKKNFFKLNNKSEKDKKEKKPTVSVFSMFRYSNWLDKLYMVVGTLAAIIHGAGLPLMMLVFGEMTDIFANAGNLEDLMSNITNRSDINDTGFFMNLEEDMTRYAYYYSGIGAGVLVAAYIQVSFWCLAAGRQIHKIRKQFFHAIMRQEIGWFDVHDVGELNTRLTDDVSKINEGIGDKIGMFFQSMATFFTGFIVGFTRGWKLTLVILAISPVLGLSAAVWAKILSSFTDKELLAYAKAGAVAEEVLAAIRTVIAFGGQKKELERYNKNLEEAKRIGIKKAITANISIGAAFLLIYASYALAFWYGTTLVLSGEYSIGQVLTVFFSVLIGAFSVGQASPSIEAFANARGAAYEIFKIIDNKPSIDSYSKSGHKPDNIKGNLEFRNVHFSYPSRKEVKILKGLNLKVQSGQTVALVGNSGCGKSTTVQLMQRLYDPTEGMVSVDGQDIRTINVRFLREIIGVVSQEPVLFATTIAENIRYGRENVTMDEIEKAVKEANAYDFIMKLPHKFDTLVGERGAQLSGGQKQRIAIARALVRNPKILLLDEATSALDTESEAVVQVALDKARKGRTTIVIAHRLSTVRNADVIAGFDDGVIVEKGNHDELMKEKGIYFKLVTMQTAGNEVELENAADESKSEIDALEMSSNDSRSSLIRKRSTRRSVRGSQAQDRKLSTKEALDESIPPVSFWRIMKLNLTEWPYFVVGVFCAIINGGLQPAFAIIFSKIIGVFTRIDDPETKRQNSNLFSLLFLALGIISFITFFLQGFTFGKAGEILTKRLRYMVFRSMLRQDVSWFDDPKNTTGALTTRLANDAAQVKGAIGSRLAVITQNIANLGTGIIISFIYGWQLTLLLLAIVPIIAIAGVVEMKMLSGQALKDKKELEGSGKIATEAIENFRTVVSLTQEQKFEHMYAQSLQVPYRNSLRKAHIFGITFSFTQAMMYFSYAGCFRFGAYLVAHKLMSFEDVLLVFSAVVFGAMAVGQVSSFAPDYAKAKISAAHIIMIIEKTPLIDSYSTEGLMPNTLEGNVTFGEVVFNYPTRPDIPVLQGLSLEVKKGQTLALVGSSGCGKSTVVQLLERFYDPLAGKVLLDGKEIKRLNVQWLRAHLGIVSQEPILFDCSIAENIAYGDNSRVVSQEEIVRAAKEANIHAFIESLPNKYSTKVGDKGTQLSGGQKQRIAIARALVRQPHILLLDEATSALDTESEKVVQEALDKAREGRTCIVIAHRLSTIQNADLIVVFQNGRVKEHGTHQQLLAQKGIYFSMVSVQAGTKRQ
row,Molecule,Activity
1,BITTER MELON,inhibitor [+]

# Target: T1, ATP-dependent translocase ABCB1
# Assay: TP_TRANSPORTER: Daunomycin accumulation in Caco-2 cells
# Format: functional, cell-based
# Method in brief: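 Caco-2 monolayers (passages 40–66) grown 14 days on collagen-coated 24-well plates. After two PBS washes and equilibration in HBSS with 4 mM bicarbonate and 10 mM HEPES, pH 7.4, cells were incubated with 40 nM [3H]-daunomycin ± sample for 2 h at 37°C. Ice-cold PBS/0.05% azide washes, Triton X-100 lysis, scintillation counting. Expressed as % of control, mean±s.d., n=3.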
row,Activity,Molecule
1,inhibitor [+],CCCCCCCCCCCC(=O)OCC(O)CO (stereo unspecified) [GLYCEROL MONOLAURATE]
2,inhibitor [+],CCCCCCCCCCCCCCCCCC(=O)OCC(O)CO (stereo unspecified) [GLYCERYL MONOSTEARATE]
3,inhibitor [+],CCCCCCCC(=O)OCC(O)CO (stereo unspecified) [MONOCTANOIN COMPONENT A]
4,inhibitor [+],CCCCCCCCCC(=O)OCC(O)CO (stereo unspecified) [MONOCTANOIN COMPONENT B]
5,is not an inhibitor [-],CCCCCCCCCCCCCCCC(=O)O.OCC(O)CO [PALMITIC ACID + GLYCEROL]
6,is not an inhibitor [-],CCCCCCCCCCCCCCCC(=O)O [PALMITIC ACID]
7,is not an inhibitor [-],CCCCCCCCCCCCCCCC(=O)OCC(COC(=O)CCCCCCCCCCCCCCC)OC(=O)CCCCCCCCCCCCCCC [TRIPALMITIN]

# The remaining lines, values behind:
row,Molecule,Activity
1,CCCCCCCCCCCCCC(=O)OCC(O)CO (stereo unspecified),inhibitor [+]
2,"CCCCCCCCCCCCCCCC(=O)OCC(CO)OC(=O)CCCCCCCCCCCCCCC (stereo unspecified) [1,2-Dipalmitin]",is not an inhibitor [-]
3,"CCCCCCCCCCCCCCCC(=O)OCC(O)COC(=O)CCCCCCCCCCCCCCC [1,3-Dipalmitin]",is not an inhibitor [-]
4,CCCCC/C=C/C/C=C/CCCCCCCC(=O)OCC(O)CO (stereo unspecified) [1-Monolinolein],inhibitor [+]
5,CC/C=C/C/C=C/C/C=C/CCCCCCCC(=O)OCC(O)CO (stereo unspecified) [1-Monolinolenin],inhibitor [+]
6,CCCCCCCCCCCCCCCC(=O)OCC(O)CO (stereo unspecified) [1-Monopalmitin],inhibitor [+]
7,CCCCCC/C=C\CCCCCCCC(=O)OCC(O)CO (stereo unspecified) [1-Monopalmitolein],inhibitor [+]
8,OCC(O)CO [GLYCERIN],is not an inhibitor [-]
